Bioassay records deposited in PubChem BioAssay by several laboratories.
Vif inh: inhibitors of HIV Vif. HEK293T cells, Vif self-association by quenched fluorescence, imaging, 24 h. inhibition, % at 7.49 µM. hit rate 0.35% among 340,000. AID 602346; in the data active = inhibition above about 50%, passing the limit was not always enough
SR-BI HDL uptake: mouse SR-BI HDL lipid transfer inhibition; hit rate 0.96% among 320,000; AID 488896; inhibition, % at 12.5 µM; ldlA[mSR-BI] CHO cells, DiI-HDL uptake fluorescence, 3 h;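 active = mean replicate inhibition of at least 70% and a set share of replicates each scoring 70 or more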;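 note: 0% = median of neutral control wells and 100% = median of positive control wells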
Target sequence (Q61009 whole entry, looked up): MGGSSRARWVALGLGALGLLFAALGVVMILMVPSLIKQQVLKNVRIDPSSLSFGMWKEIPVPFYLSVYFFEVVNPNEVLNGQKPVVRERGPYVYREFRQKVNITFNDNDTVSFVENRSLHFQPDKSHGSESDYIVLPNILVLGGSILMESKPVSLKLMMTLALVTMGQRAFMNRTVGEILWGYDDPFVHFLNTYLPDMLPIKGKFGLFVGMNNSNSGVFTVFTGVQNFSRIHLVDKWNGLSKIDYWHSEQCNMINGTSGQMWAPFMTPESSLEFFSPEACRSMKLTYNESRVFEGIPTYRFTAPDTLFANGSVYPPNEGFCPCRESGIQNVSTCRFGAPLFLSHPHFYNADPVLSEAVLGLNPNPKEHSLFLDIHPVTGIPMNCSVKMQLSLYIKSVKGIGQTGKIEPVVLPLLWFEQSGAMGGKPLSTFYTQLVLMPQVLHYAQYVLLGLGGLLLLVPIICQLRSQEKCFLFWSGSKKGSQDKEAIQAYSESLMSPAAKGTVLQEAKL
SR-BI uptake up: activators of SR-BI mediated HDL lipid uptake | CHO ldlA[mSR-BI] cells, DiI-HDL uptake fluorescence, 3 h; 100 = double the neutral-control signal | activation, % at 12.5 µM | hit rate 0.096% among 320,000;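 active = mean replicate activation of at least 60% and every replicate at or above 60%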;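 note: 0% = median plate neutral-control signal and 100% = twice that signal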
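material = CHO ldlA[mSR-BI] cells | medium = Ham's F12 with 0.5% BSA, HEPES 25 mM, pH 7.4 | reagent = fluorescent DiI-HDL, 10 µg/mL final | compound dosing = single-point compound dose | incubation = 3 h, 37 °C | measured by = bottom-read fluorescence, 550/595 nm | measure = HDL uptake via cellular fluorescence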
SMARCA2 act: SMARCA2 function activation, primary screen; MG213 cells, MMTV-luciferase reporter, dexamethasone, overnight; activation, % at 9.1 µM; hit rate 1% among 370,000; AID 652017; in the data active = activation above about 7.8%;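 note: 0% = vehicle wells and 100% = reference activator wells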
TAG inh: triacylglycerol accumulation inhibition. H9c2 cells, Nile Red lipid (TAG) fluorescence; cells loaded with 200 µM oleic acid. inhibition, % at 12.5 µM. hit rate 0.66% among 230,000. AID 651582;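 active = pattern-corrected inhibition of lipid staining of at least 50% with the nuclear-stain viability signal not falling by more than 50%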;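 note: 0% = DMSO wells and 100% = triacsin C control wells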
* = called active by the depositor; . = not tested or not shown. Hits are enriched below; roughly 2.5% of the tested compounds scored in any of these assays.

SMILES	Vif inh	SR-BI HDL uptake	SR-BI uptake up	SMARCA2 act	TAG inh
COc1ccc(/C=N/NC(=O)c2ccoc2C)cc1OC	1	-9	9	-3	.
COc1ccc2c(C)nc(Nc3nc(-c4ccccc4)cc(=O)[nH]3)nc2c1	-13	78*	-78	-6	107
COC(=O)[C@]12C[C@H](CC(=O)N3CCCCC3)C(=O)N(Cc3cccc4ccccc34)C1=C[C@H](C(C)C)O[C@@H]2C1CC1	.	.	.	-3	.
Cc1ccc(Cn2ncc(Cl)c(Cl)c2=O)cc1	11	-17	17	8	.
O=C(NNC(=O)c1ccccc1O)c1ccc(Cl)c(S(=O)(=O)N2CCCCC2)c1	-16	103*	-103	-1	-4
COc1ccc(-c2oc3ccc(-c4ccc5c(c4)OCO5)cc3c2C#CC2(O)CCCCC2)cc1	-6	84*	-84	0	-5
O=C(CN1C(=O)NC2(CCc3ccccc32)C1=O)Nc1cccc(Cl)c1 (stereo unspecified)	3	.	.	-5	3
Cc1nn(-c2ccccc2)c(N2CCCC2)c1/C=N/Nc1ccc(S(=O)(=O)Nc2ccccc2)cc1[N+](=O)[O-]	1	125*	-125	2	.
CCc1cc(C(=O)O)c(NC(=O)/C=C/c2ccc(OC)c(OC)c2)s1	-5	-10	10	-1	7
CN(Cc1ccccc1)C(=O)c1cccc(NC(=O)Cc2ccc(NC(=O)C3CCN(C(=O)C4CCC4)CC3)cc2)c1	-14	92*	-92	-3	3
C/C(=N\NC(=O)CNC(=O)c1ccc(F)cc1)c1ccco1	73*	-11	11	-2	.
COc1ccc(NC(=O)c2[nH]c(C)c(C(C)=O)c2C)cc1Cl	0	75*	-75	1	4
Cc1ccc(OCc2nnc(SCC(=O)Nc3ccc4c(c3)OCO4)n2Cc2ccco2)cc1	.	.	.	-4	.
Cc1cc(NC(=O)c2cccc(S(=O)(=O)N(C)C)c2)n(-c2ccccn2)n1	-5	46	-46	1	-63
CC(C)(C)C1CCC2(CC1)C(Nc1cccc(C(F)(F)F)c1)=NC(=S)N2CC#N (stereo unspecified)	1	-152	152*	1	46
COc1ccc(C(=O)Nc2cccc(/C(C)=N/NC(=O)c3ccc([N+](=O)[O-])cc3)c2)cc1OC	-13	71*	-71	5	-13
COC(=O)c1ccc(NCc2c(O)ccc(O)c2Br)cc1Cl	70*	26	-26	-4	74
CCNC(=O)N1CCN(c2ccc(N3CCN(Cc4ccccc4)[C@H](C)C3)c(C)c2)[C@H](C)C1	.	.	.	-2	.
Cn1ncc2c(O/N=C(\N)c3ccc(C(F)(F)F)cc3)ncnc21	-1	17	-17	4	86*
Cc1ccc(-c2cc(C(=O)N/N=C/c3ccccc3O)n[nH]2)o1	-6	83*	-83	0	.
O=C(Nc1ccc(N2CCCC2)cc1)c1ccc(Br)cc1	5	76*	-76	2	.
Oc1ccccc1C=NNC(=S)Nc1ccc(F)cc1	-8	101*	-101	-2	-23
Cc1ccccc1/C=N/Nc1nc2ccccc2[nH]1	-10	12	-12	0	11
COc1cccc(/C=N\NC(=O)c2ccc(Cn3cc(Br)c([N+](=O)[O-])n3)o2)c1O	2	101*	-101	-5	34
COc1ccc(-c2cc(C(F)(F)F)n3nc(C(=O)Nc4c(C)n(C)n(-c5ccccc5)c4=O)cc3n2)cc1	6	80*	-80	-4	.
SMILES	Vif inh	SR-BI HDL uptake	SR-BI uptake up	SMARCA2 act	TAG inh
O=C(c1ccco1)N1CCN(C(=O)C2CCCc3c2[nH]c2ccc(Cl)cc32)CC1 (stereo unspecified)	-5	83*	-83	1	-14
CN(C)S(=O)(=O)c1ccc(Cl)c(NC(=O)CN2C(=O)NC(C)(C3CC3)C2=O)c1 (stereo unspecified)	18	6	-6	-2	-2
COc1ccc(N)cc1CN1CCN(c2ncc(Cc3ccccc3)cn2)CC1	.	.	.	-3	.
C[C@H]1C2CC(OC(=O)NCc3ccc(Cl)cc3)C(C2)[C@H]2CCCCN21 (stereo partly specified)	.	.	.	-2	.
CCN(CC)S(=O)(=O)c1ccc(C(=O)NCCc2cc3c(OC)ccc(OC)c3[nH]c2=O)cc1	-5	89*	-89	1	15
CC(C)c1[nH]nc2c1C(c1ccc(Br)cc1)NC2=O (stereo unspecified)	.	.	.	-2	.
CCN(CC)c1cc(C)c2cc(NC(=O)c3cccs3)ccc2n1	-1	32	-32	-4	10
O=C(Nc1ccccc1C(=O)O)c1cccc(C(=O)Nc2ccccc2C(=O)O)c1	110*	-29	29	-1	.
NNC(=O)CN1CCN(c2ncc(C(F)(F)F)cc2Cl)CC1	-8	-15	15	-1	0
C/C(=N/NC(=O)Cc1c(C)[nH][nH]c1=O)c1ccc(O)cc1	13	-24	24	-3	-7
CCc1nnc(NS(=O)(=O)c2ccc(NC(=O)c3cccc([N+](=O)[O-])c3)cc2)s1	-1	-12	12	0	.
c1ccc(-c2nc3ccccc3nc2-c2ccc(CN3CCC4(CC3)CNc3ccccc34)cc2)cc1	.	.	.	-4	.
COC(=O)C1=C(C)N(C)C(=NCc2ccc(OC)cc2)NC1c1ccc(F)cc1 (stereo unspecified)	.	.	.	-1	.
Cc1cc(N2CCN(C(=O)OC(C)(C)C)C[C@@H]2C)ccc1N1C[C@@H](C)O[C@@H](C)C1	.	.	.	1	.
CC(C)(C)c1ccc(C#C[C@@H]2C=C[C@H](O)[C@@H](COC(=O)Nc3ccccc3)O2)cc1	.	.	.	3	.
CCc1ccc(C(=O)CN2C(=O)NC3(CCCCCC3)C2=O)cc1	-5	-8	8	7.9*	10
Nc1c(-c2ccc(Cl)cc2)cnc2c(-c3ccccc3)cnn12	1	15	-15	7.9*	.
CCOC(=O)c1cc(CC)sc1NC(=O)c1ccc(N2CCOCC2)c([N+](=O)[O-])c1	26	56	-56	.	.
O=C(CCl)N(C/C=C/c1ccccc1)c1ccc2c(c1)OCCO2	-18	-10	10	-12	52*
CCCCCCc1cc2cc(-c3nnc(-c4ccccc4OC)o3)c(=O)oc2cc1O	70*	16	-16	-2	.
CC(C)Oc1ccc(C(=O)Nc2ccc(N3CCCC3)cc2)cc1	4	75*	-75	.	.
O=c1c(Cl)c(Cl)cnn1-c1ccccc1	0	-16	16	-11	72*
O=C(COc1ccccc1)N1CCN(C(=O)c2ccccc2F)CC1	9	-40	40	-1	.
O=S(=O)(c1ccc(C(F)(F)F)cc1)N1CCCc2nc(-c3ccccc3)ccc21	.	.	.	-1	.
O=C(Nc1ccc(OC(F)F)cc1)c1ncc(Cl)c(Cl)c1Cl	-14	-3	3	-5	-4
O=C1NCCOC(=O)[C@H](Cc2ccc(F)cc2)C/C=C\C[C@H]1CC(=O)N(CCO)Cc1ccccc1	11	4	-4	-1	-10
COC(=O)c1ccc(C2N=C(c3cccs3)CC(c3ccccc3O)N2)cc1 (stereo unspecified)	-2	75*	-75	-5	17
